From ChEMBL document CHEMBL1154208, “Antispasmodic effects and structure-activity relationships of labdane diterpenoids from Marrubium globosum ssp. libanoticum” (2009)
Calls of active or inactive are those of the source. The rule behind the calls is not given here.

What follows are molecules tested on Ileum (assay: Antispasmodic activity in mouse distal ileum assessed as inhibition of acetylcholine-induced contractions after 20 mins). Details: not given.
Format: functional, tissue-based
Summary of the method: (§1)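 Isolated mouse ileum segments. Contractions evoked by acetylcholine (10^-6 M) at 20 min intervals; after at least three stable control contractions, responses repeated with noncumulative increasing compound concentrations added 20 min before the stimulus, after tissue washing. Mean ± SEM of 6-8 experiments; concentration-response curves fitted by nonlinear regression.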

SMILES | inhibition
CCO[C@@H]1O[C@@H]2O[C@]3(CC[C@]2(O)[C@H]1O)[C@H](C)C[C@H]1OC(=O)[C@@]2(C)CCC[C@@]3(C)[C@@H]12 (relative stereo) | Dose-dependent effect

The molecules below were run on Ileum (assay: Antispasmodic activity in mouse distal ileum assessed as inhibition of acetylcholine-induced contractions at 100 ug/ml after 20 mins). Details: not given.
Format: functional
Summary of the method: as §1

SMILES | inhibition
C[C@@H]1C[C@H]2OC(=O)[C@@]3(C)CCC[C@@](C)([C@@H]23)[C@@]12CC[C@@]1(CO[C@H](O)C1)O2 | inactive
C[C@@H]1C[C@H]2OC(=O)[C@@]3(C)CCC[C@@](C)([C@@H]23)[C@@]12CC[C@]1(CO[C@H](O)C1)O2 | Active
C[C@@H]1C[C@H]2OC(=O)[C@@]3(C)CCC[C@@](C)([C@@H]23)[C@@]12CC[C@]1(CO[C@@H](O)C1)O2 | Active
C[C@@H]1C[C@H]2OC(=O)[C@@]3(C)CCC[C@@](C)([C@@H]23)[C@@]1(O)CCC1=CC(=O)OC1 | inactive
C[C@@H]1C[C@H]2OC(=O)[C@@]3(C)CCC[C@@](C)([C@@H]23)[C@@]1(O)CCCC(=O)O | Active
C[C@@H]1C[C@H]2OC(=O)[C@@]3(C)CCC[C@@](C)([C@@H]23)[C@@]12CC[C@@]1(COC(=O)C1)O2 | Active
C[C@@H]1C[C@H]2OC(=O)[C@@]3(C)CCC[C@@](C)([C@@H]23)[C@@]12CC[C@]1(COC(=O)C1)O2 | Active
C[C@@H]1C[C@@H](O)[C@H]2C(C)(C)CCC[C@]2(C)[C@@]1(O)CCC1=CC(=O)OC1 | inactive
C[C@@H]1C[C@H]2OC(=O)[C@@]3(C)CCC[C@@](C)([C@@H]23)[C@@]12CC[C@@]1(CO[C@@H](O)C1)O2 | inactive

Same assay, conditions: read-out: INH

SMILES | inhibition at 100 µg/mL [%]
C[C@@H]1C[C@H]2OC(=O)[C@@]3(C)CCC[C@@](C)([C@@H]23)[C@@]12CCCC(=O)O2 [MARRULACTONE] | < 50
C[C@@H]1C[C@H]2OC(=O)[C@@]3(C)CCC[C@@](C)([C@@H]23)[C@@]12CCC(=O)O2 | < 50
